In ChEMBL document CHEMBL5058577, “EUbOPEN Chemogenomics Library 2 (Multiplex)” (2022):

Test system: HEK-293T
Experiment: Multiplex assay against HEK293T
Type: toxicity, cell-based
Settings: human
Method in brief: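 Compound was added to live cells that had been stained at seeding with Hoechst33342, BioTracker Green Microtubule Cytoskeleton Dye, MitoTracker Red and Annexin V Alexa Fluor 680, and imaging followed on a CQ1 microscope at 37°C and 5% CO2. CellPathfinder machine-learning gating divided cells into Hoechst high-intensity objects or normal cells, normal cells into healthy, pyknosed or fragmented nuclei, and pyknosed cells into mitotic or apoptotic. Tubulin, mitochondrial-mass and membrane-permeability phenotypes are per cents of healthy-nucleus cells.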

[1] = 12 h, 1 µM, compound concentration 1 uM, replicate 1
[2] = 12 h, 1 µM, compound concentration 1 uM, replicate 2
[3] = 12 h, 10 µM, compound concentration 10 uM, replicate 1
[4] = 12 h, 10 µM, compound concentration 10 uM, replicate 2
[5] = 24 h, 1 µM, compound concentration 1 uM, replicate 1
[6] = 24 h, 1 µM, compound concentration 1 uM, replicate 2
[7] = 24 h, 10 µM, compound concentration 10 uM, replicate 1
[8] = 24 h, 10 µM, compound concentration 10 uM, replicate 2
[9] = 48 h, 1 µM, compound concentration 1 uM, replicate 1
[10] = 48 h, 1 µM, compound concentration 1 uM, replicate 2
[11] = 48 h, 10 µM, compound concentration 10 uM, replicate 1
[12] = 48 h, 10 µM, compound concentration 10 uM, replicate 2

## Oc1c(CN2CCN(c3ccccn3)CC2)cc(Cl)c2cccnc12
[1]
  Population Apoptotic (%): 30%
  Population Fragmented Nuclei (%): 6%
  Population Healthy Nuclei (%): 83%
  Population Hoechst High Intensity Objects (%): 7%
  Population Membrane Permeable-Phenotype (%): 0%
  Population Mitochondria Different-Phenotype (%): 44%
  Population Mitotic Cells (%): 70%
  Population Normal (%): 92%
  Population Pyknosed Nuclei (%): 10%
  Population Tubulin-Different-Phenotype (%): 34%
  Total Cell Count: 424
[2]
  Population Apoptotic (%): 45%
  Population Fragmented Nuclei (%): 5%
  Population Healthy Nuclei (%): 80%
  Population Mitochondria Different-Phenotype (%): 59%
  Population Mitotic Cells (%): 54%
  Population Pyknosed Nuclei (%): 13%
  Population Tubulin-Different-Phenotype (%): 20%
  Total Cell Count: 354
[3]
  Population Apoptotic (%): 71%
  Population Fragmented Nuclei (%): 16%
  Population Healthy Nuclei (%): 64%
  Population Hoechst High Intensity Objects (%): 11%
  Population Membrane Permeable-Phenotype (%): 0%
  Population Mitochondria Different-Phenotype (%): 64%
  Population Mitotic Cells (%): 28%
  Population Normal (%): 88%
  Population Pyknosed Nuclei (%): 18%
  Population Tubulin-Different-Phenotype (%): 20%
  Total Cell Count: 197
[4]
  Population Apoptotic (%): 73%
  Population Fragmented Nuclei (%): 18%
  Population Healthy Nuclei (%): 69%
  Population Hoechst High Intensity Objects (%): 6%
  Population Mitochondria Different-Phenotype (%): 70%
  Population Mitotic Cells (%): 26%
  Population Normal (%): 93%
  Population Pyknosed Nuclei (%): 12%
  Population Tubulin-Different-Phenotype (%): 32%
  Total Cell Count: 327
[5]
  Population Apoptotic (%): 34%
  Population Fragmented Nuclei (%): 6%
  Population Healthy Nuclei (%): 84%
  Population Hoechst High Intensity Objects (%): 3%
  Population Membrane Permeable-Phenotype (%): 0%
  Population Mitochondria Different-Phenotype (%): 22%
  Population Mitotic Cells (%): 65%
  Population Normal (%): 96%
  Population Pyknosed Nuclei (%): 9%
  Population Tubulin-Different-Phenotype (%): 23%
  Total Cell Count: 529
[6]
  Population Apoptotic (%): 33%
  Population Fragmented Nuclei (%): 7%
  Population Mitochondria Different-Phenotype (%): 40%
  Population Mitotic Cells (%): 66%
  Population Pyknosed Nuclei (%): 8%
  Population Tubulin-Different-Phenotype (%): 13%
  Total Cell Count: 427
[7]
  Population Apoptotic (%): 93%
  Population Fragmented Nuclei (%): 18%
  Population Healthy Nuclei (%): 65%
  Population Hoechst High Intensity Objects (%): 13%
  Population Membrane Permeable-Phenotype (%): 1%
  Population Mitochondria Different-Phenotype (%): 65%
  Population Mitotic Cells (%): 6%
  Population Normal (%): 86%
  Population Pyknosed Nuclei (%): 15%
  Population Tubulin-Different-Phenotype (%): 19%
  Total Cell Count: 227
[8]
  Population Apoptotic (%): 81%
  Population Fragmented Nuclei (%): 21%
  Population Healthy Nuclei (%): 63%
  Population Hoechst High Intensity Objects (%): 7%
  Population Mitochondria Different-Phenotype (%): 78%
  Population Mitotic Cells (%): 18%
  Population Normal (%): 92%
  Population Tubulin-Different-Phenotype (%): 34%
  Total Cell Count: 354
[9]
  Population Apoptotic (%): 29%
  Population Fragmented Nuclei (%): 12%
  Population Healthy Nuclei (%): 80%
  Population Hoechst High Intensity Objects (%): 3%
  Population Membrane Permeable-Phenotype (%): 0%
  Population Mitochondria Different-Phenotype (%): 22%
  Population Mitotic Cells (%): 70%
  Population Normal (%): 96%
  Population Pyknosed Nuclei (%): 6%
  Population Tubulin-Different-Phenotype (%): 16%
  Total Cell Count: 689
[10]
  Population Apoptotic (%): 31%
  Population Fragmented Nuclei (%): 10%
  Population Healthy Nuclei (%): 83%
  Population Mitochondria Different-Phenotype (%): 17%
  Population Mitotic Cells (%): 68%
  Population Pyknosed Nuclei (%): 5%
  Population Tubulin-Different-Phenotype (%): 10%
  Total Cell Count: 518
[11]
  Population Apoptotic (%): 83%
  Population Fragmented Nuclei (%): 23%
  Population Healthy Nuclei (%): 44%
  Population Hoechst High Intensity Objects (%): 25%
  Population Membrane Permeable-Phenotype (%): 0%
  Population Mitochondria Different-Phenotype (%): 60%
  Population Mitotic Cells (%): 16%
  Population Normal (%): 74%
  Population Pyknosed Nuclei (%): 31%
  Population Tubulin-Different-Phenotype (%): 30%
  Total Cell Count: 204
[12]
  Population Apoptotic (%): 94%
  Population Fragmented Nuclei (%): 28%
  Population Healthy Nuclei (%): 49%
  Population Hoechst High Intensity Objects (%): 14%
  Population Mitochondria Different-Phenotype (%): 81%
  Population Mitotic Cells (%): 5%
  Population Normal (%): 85%
  Population Pyknosed Nuclei (%): 22%
  Population Tubulin-Different-Phenotype (%): 42%
  Total Cell Count: 295
